Assay results taken from ChEMBL document CHEMBL1123189, “4-Aroyl-1,3-dihydro-2H-imidazol-2-ones: a new class of cardiotonic agents. 2. Effect of 4-pyridoyl substituents and related compounds” (1986).

What was measured:
Type in all cases: functional, Canis lupus familiaris
Canis familiaris [1] = assay: Compound was tested for inotropic activity by measuring the concentration required to increase heart rate by 15% in the anesthetized dog after intravenous administration
Outline: (§1)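 Anesthetized dogs, one compound per animal, stabilized at least 30 min after surgery. Contractile force from a Walton-Brodie strain gauge arch sutured to the left ventricle, heart rate from lead II EKG, aortic pressure via femoral cannula. Readings at 5- to 10-min intervals before and after iv injection of at least three doses, with return to baseline between doses. Equieffective doses extrapolated from dose-response curves; means with 95% confidence intervals.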

Canis familiaris [2] = assay: Compound was tested for inotropic activity by measuring the concentration required to mean blood pressure by 20% in the anesthetized dog after intravenous administration; outline: as §1
Canis familiaris [3] = assay: Compound was tested for inotropic activity by measuring the concentration required to increase cardiac contractile force by 30% in the anesthetized dog after intravenous administration; outline: as §1

| SMILES | Equieffective dose (Canis familiaris [1]) [mg/kg] | Equieffective dose (Canis familiaris [2]) [mg/kg] | Equieffective dose (Canis familiaris [3]) [mg/kg] |
| --- | --- | --- | --- |
| CCc1[nH]c(O)nc1C(=O)c1cccnc1Cl | >3 | >3 | 0.31 |
| CCc1[nH]c(=O)[nH]c1C(=O)c1ccncc1 [PIROXIMONE] | 0.42 | 1.7 | 0.07 |
| Cc1[nH]c(O)nc1C(=O)c1cccnc1Cl | 5.1 | >10 | 0.47 |
| CCc1[nH]c(O)nc1C(=O)c1cc[n+]([O-])cc1 | >1 | >1 | >1 |
| CCc1[nH]c(O)nc1C(=O)c1cccnc1 | >3 | >3 | 0.22 |
| CCc1[nH]c(O)nc1C(=O)c1ccccn1 | 0.83 | >3 | 0.2 |
| CCc1[nH]c(O)nc1C(=O)c1cnccc1Cl | 11.8 | 7.03 | 0.56 |
| Cc1[nH]c(O)nc1C(=O)c1ccccn1 | 3.29 | 1.91 | 1.57 |
| CCCc1[nH]c(O)nc1C(=O)c1ccncc1 | 3.38 | >3 | 1.7 |
| Cc1[nH]c(O)nc1C(=O)c1cccnc1 | >3 | >3 | 0.64 |
| Cc1[nH]c(O)nc1C(=O)c1ccncc1 | 3.37 | 2.58 | 0.13 |
